According to ChEMBL document CHEMBL4376862, “Synthesis and evaluation of novel chlorophyll a derivatives as potent photosensitizers for photodynamic therapy” (Eur J Med Chem, 2020):

tested on: not listed separately; assay: Therapeutic index, ratio of TC50 for human A549 cells under dark to IC50 for human A549 cells irradiated with 1 J/cm2 of 650 nanometer laser light; assay type: toxicity, cell-based; settings: read-out: TI; call rule not given here
Procedure, shortened: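 A549 cells (F-12K, 10% FBS, 37 °C, 5% CO2) seeded 24 h, then exposed to 0–10 photosensitizer for 24 h. Dark arm: MTT 48 h later. Light arm: 650 nm laser, 1 J/cm2 (25 mW/cm2, 40 s), then MTT. A570 viability relative to control, triplicate. Ratio = dark TC50 / irradiated IC50.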

SMILES | selectivity ratio
CCOC(C)c1c(C)c2cc3nc(c4c5[nH]c(cc6nc(cc1[nH]2)C(C)=C6CC)c(C)c5C(=O)C4)[C@@H](CCC(=O)NCC(=O)CCC(=O)O)[C@@H]3C (some centres undefined) | 4.74

tested on: Mus musculus; assay: Phototoxicity in ICR mouse assessed as change in auricles 0.45 mg/kg, iv in presence of 10 mW/cm2 light irradiation for 10 mins upto 7 days measured after 1day of light irradiation by H and E staining based microscopic analysis; assay type: organism-based; settings: in vivo

SMILES | Activity
C=Cc1c(C)c2cc3nc(c4c5[nH]c(cc6nc(cc1[nH]2)C(C)=C6CC)c(C)c5C(=O)C4)[C@@H](CCC(=O)O)[C@@H]3C [PYROPHEOPHORBIDE A] | Non-Toxic

tested on: Mus musculus; assay: Phototoxicity in ICR mouse assessed as ear weight at 0.45 mg/kg, iv followed by 10 mW/cm2 light irradiation for 10 mins at 7 days after drug challenge measured after 1 day of light irradiation (13.2 +/- 1.6 mg); assay type: organism-based; settings: in vivo

SMILES | Activity
C=Cc1c(C)c2cc3nc(c4c5[nH]c(cc6nc(cc1[nH]2)C(C)=C6CC)c(C)c5C(=O)C4)[C@@H](CCC(=O)O)[C@@H]3C [PYROPHEOPHORBIDE A] | 13.3 mg

tested on: Mus musculus; assay: Phototoxicity in ICR mouse assessed as ear weight at 0.45 mg/kg, iv followed by 10 mW/cm2 light irradiation for 10 mins at 5 days after drug challenge measured after 1 day of light irradiation (reference value: 12.9 +/- 1.4 mg); assay type: organism-based; settings: in vivo

SMILES | Activity
C=Cc1c(C)c2cc3nc(c4c5[nH]c(cc6nc(cc1[nH]2)C(C)=C6CC)c(C)c5C(=O)C4)[C@@H](CCC(=O)O)[C@@H]3C [PYROPHEOPHORBIDE A] | 13.2 mg

tested on: Mus musculus; assay: Phototoxicity in ICR mouse assessed as ear weight at 0.45 mg/kg, iv followed by 10 mW/cm2 light irradiation for 10 mins at 3 days after drug challenge measured after 1 day of light irradiation (reference value: 12.8 +/- 1.5 mg); assay type: organism-based; settings: in vivo

SMILES | Activity
C=Cc1c(C)c2cc3nc(c4c5[nH]c(cc6nc(cc1[nH]2)C(C)=C6CC)c(C)c5C(=O)C4)[C@@H](CCC(=O)O)[C@@H]3C [PYROPHEOPHORBIDE A] | 12.7 mg

tested on: Mus musculus; assay: Phototoxicity in ICR mouse assessed as ear weight at 0.45 mg/kg, iv followed by 10 mW/cm2 light irradiation for 10 mins at 1 day after drug challenge measured after 1 day of light irradiation (reference value: 12.6 +/- 1.2 mg); assay type: organism-based; settings: in vivo

SMILES | Activity
C=Cc1c(C)c2cc3nc(c4c5[nH]c(cc6nc(cc1[nH]2)C(C)=C6CC)c(C)c5C(=O)C4)[C@@H](CCC(=O)O)[C@@H]3C [PYROPHEOPHORBIDE A] | 13.1 mg

tested on: not listed separately; assay: Octanol/water partition coefficient, logP of compound by shake flask method; assay type: physicochemical; settings: not given
Procedure, shortened: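 Shake-flask method: equilibrium concentrations in octanol and water measured by UV-vis absorbance; log P taken as log of octanol/water concentration ratio (mg/L).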

logP | SMILES
3.77 | C=Cc1c(C)c2cc3nc(c4c5[nH]c(cc6nc(cc1[nH]2)C(C)=C6CC)c(C)c5C(=O)C4)[C@@H](CCC(=O)O)[C@@H]3C [PYROPHEOPHORBIDE A]
2.16 | CCOC(C)c1c(C)c2cc3nc(c4c5[nH]c(cc6nc(cc1[nH]2)C(C)=C6CC)c(C)c5C(=O)C4)[C@@H](CCC(=O)NCC(=O)CCC(=O)O)[C@@H]3C (some centres undefined)

tested on: not listed separately; assay: Absorption property of compound in DMSO assessed as strong absorption wavelength at 1 x 10^-3 M by UV-spectra analysis; assay type: physicochemical; settings: 1000 µM
Procedure, shortened: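 Stocks 1 mM in DMSO; spectra run over […] range (units as printed), 300–800 nm in 1 nm steps, room temperature, quartz cuvettes, UV-vis spectrophotometer.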

Activity | SMILES
Active | C=Cc1c(C)c2cc3nc(c4c5[nH]c(cc6nc(cc1[nH]2)C(C)=C6CC)c(C)c5C(=O)C4)[C@@H](CCC(=O)O)[C@@H]3C [PYROPHEOPHORBIDE A]
660 to 670 nm | CCOC(C)c1c(C)c2cc3nc(c4c5[nH]c(cc6nc(cc1[nH]2)C(C)=C6CC)c(C)c5C(=O)C4)[C@@H](CCC(=O)NCC(=O)CCC(=O)O)[C@@H]3C (some centres undefined)

tested on: not listed separately; assay: Emission property of a compound in DMSO assessed as red shift at 5 uM on excitation with light at 410 to 415 nm by 3D fluorescence spectra analysis; assay type: physicochemical; settings: not given
Procedure, shortened: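 Stock 1 mM in DMSO, measured at […] (so in the source); excitation scanned 350–640 nm, emission 600–750 nm, 1 nm steps, room temperature, quartz cuvettes; 3D fluorescence matrix spectra recorded.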

Activity | SMILES
661 to 669 nm | C=Cc1c(C)c2cc3nc(c4c5[nH]c(cc6nc(cc1[nH]2)C(C)=C6CC)c(C)c5C(=O)C4)[C@@H](CCC(=O)O)[C@@H]3C [PYROPHEOPHORBIDE A]
661 to 669 nm | CCOC(C)c1c(C)c2cc3nc(c4c5[nH]c(cc6nc(cc1[nH]2)C(C)=C6CC)c(C)c5C(=O)C4)[C@@H](CCC(=O)NCC(=O)CCC(=O)O)[C@@H]3C (some centres undefined)

tested on: not listed separately; assay: Induction of ROS generation in DMF solution assessed as slope of the photodegradation rate of DPBF at 2 uM followed by irradiation measured every 10 secs by spectrophotometric analysis; assay type: functional; settings: not given

SMILES | K
C=Cc1c(C)c2cc3nc(c4c5[nH]c(cc6nc(cc1[nH]2)C(C)=C6CC)c(C)c5C(=O)C4)[C@@H](CCC(=O)O)[C@@H]3C [PYROPHEOPHORBIDE A] | 0.0081 s⁻¹
CCOC(C)c1c(C)c2cc3nc(c4c5[nH]c(cc6nc(cc1[nH]2)C(C)=C6CC)c(C)c5C(=O)C4)[C@@H](CCC(=O)NCC(=O)CCC(=O)O)[C@@H]3C (some centres undefined) | 0.0161 s⁻¹

tested on: not listed separately; assay: Drug uptake in human A549 cells incubated upto 24 hrs by fluorescence spectrophotometer analysis; assay type: ADME, cell-based; settings: a549, 24 h
Procedure, shortened: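 A549 cells (F-12K, 10% FBS, 37 °C, 5% CO2) grown in 24 wells and exposed to photosensitizer for 0.5, 1, 2, 4, 8, 12 or 24 h; cells harvested by digestion, fluorescence read on a spectrophotometer.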

Drug uptake | SMILES
Active | CCOC(C)c1c(C)c2cc3nc(c4c5[nH]c(cc6nc(cc1[nH]2)C(C)=C6CC)c(C)c5C(=O)C4)[C@@H](CCC(=O)NCC(=O)CCC(=O)O)[C@@H]3C (some centres undefined)

tested on: not listed separately; assay: Dark toxicity in human A549 cells assessed as reduction in cell viability incubated under dark for 24 hrs measured after 48 hrs by MTT assay; assay type: cell-based; settings: read-out: TC50
Procedure, shortened: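 A549 cells seeded at 5×10^4 cells/100 µL per well for 24 h, treated in the dark with […] (so in the source) for 24 h; MTT added 4 h, absorbance 570 nm, 48 h later; viability as OD treated/OD control; triplicate, mean ± SD.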

SMILES | CC50 at 24 h
CCOC(C)c1c(C)c2cc3nc(c4c5[nH]c(cc6nc(cc1[nH]2)C(C)=C6CC)c(C)c5C(=O)C4)[C@@H](CCC(=O)NCC(=O)CCC(=O)O)[C@@H]3C (some centres undefined) | 3.27 µM

tested on: A549; assay: Phototoxicity against human A549 cells assessed as reduction in cell proliferation irradiated with 1 J/cm2 of 650 nanometer laser light preincubated for 24 hrs measured after 48 hrs by MTT assay; assay type: functional, cell-based; settings: A549, light or radiation study
Procedure, shortened: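 A549 cells seeded 5×10^4 cells/100 µL per well, given […] for 24 h, then 650 nm semiconductor laser at 1 J/cm2 (25 mW/cm2, 40 s); MTT 4 h, absorbance 570 nm; viability vs control; triplicate, mean ± SD.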

SMILES | IC50
CCOC(C)c1c(C)c2cc3nc(c4c5[nH]c(cc6nc(cc1[nH]2)C(C)=C6CC)c(C)c5C(=O)C4)[C@@H](CCC(=O)NCC(=O)CCC(=O)O)[C@@H]3C (some centres undefined) | 0.69 µM

tested on: A549; assay: Photodynamic antitumor activity against human A549 cells xenografted in BALB/c nude mouse assessed as decrease in tumor weight at 0.3 mg/kg, iv followed by laser light irradiation at 120 J/cm2 measured after 14 days; assay type: functional; settings: not given
Procedure, shortened: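 Male BALB/c nude mice (5–6 weeks, 14–16 g) given 2×10^6 A549 cells s.c. in 0.2 mL PBS; at 6–7 mm tumors randomized into ten groups; drug via tail vein, 650 nm diode laser 120 J/cm2 at 180 mW/cm2 24 h later; caliper volume a×b²/2, followed 14 days.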

SMILES | Activity
CCOC(C)c1c(C)c2cc3nc(c4c5[nH]c(cc6nc(cc1[nH]2)C(C)=C6CC)c(C)c5C(=O)C4)[C@@H](CCC(=O)NCC(=O)CCC(=O)O)[C@@H]3C (some centres undefined) | 0.0527 g

tested on: Mus musculus; assay: Phototoxicity in ICR mouse assessed as change in exposed neck skin 0.45 mg/kg, iv in presence of 10 mW/cm2 light irradiation for 10 mins upto 7 days measured after 1day of light irradiation by H and E staining based microscopic analysis; assay type: organism-based; settings: in vivo

SMILES | Activity
C=Cc1c(C)c2cc3nc(c4c5[nH]c(cc6nc(cc1[nH]2)C(C)=C6CC)c(C)c5C(=O)C4)[C@@H](CCC(=O)O)[C@@H]3C [PYROPHEOPHORBIDE A] | Non-Toxic

tested on: Cavia porcellus; assay: Phototoxicity in guinea pig assessed as change in left ear weight 4.5 mg/kg, iv followed by 10 mW/cm2 light irradiation for 10 mins measured after 1 day of light irradiation (reference value: 39.2 +/- 1.8 mg); assay type: organism-based; settings: in vivo

SMILES | Activity
C=Cc1c(C)c2cc3nc(c4c5[nH]c(cc6nc(cc1[nH]2)C(C)=C6CC)c(C)c5C(=O)C4)[C@@H](CCC(=O)O)[C@@H]3C [PYROPHEOPHORBIDE A] | 57.2 mg

tested on: Cavia porcellus; assay: Phototoxicity in guinea pig assessed as change in right ear weight 4.5 mg/kg, iv followed by 10 mW/cm2 light irradiation for 10 mins measured after 1 day of light irradiation (reference value: 40.4 +/- 2.4 mg); assay type: organism-based; settings: in vivo

SMILES | Activity
C=Cc1c(C)c2cc3nc(c4c5[nH]c(cc6nc(cc1[nH]2)C(C)=C6CC)c(C)c5C(=O)C4)[C@@H](CCC(=O)O)[C@@H]3C [PYROPHEOPHORBIDE A] | 59.2 mg

tested on: Cavia porcellus; assay: Phototoxicity in guinea pig assessed as change in back skin weight 4.5 mg/kg, iv followed by 10 mW/cm2 light irradiation for 10 mins measured after 1day of light irradiation (reference value: 72.4 +/- 3.1 mg); assay type: organism-based; settings: in vivo, 24 h

SMILES | Activity
C=Cc1c(C)c2cc3nc(c4c5[nH]c(cc6nc(cc1[nH]2)C(C)=C6CC)c(C)c5C(=O)C4)[C@@H](CCC(=O)O)[C@@H]3C [PYROPHEOPHORBIDE A] | 100.3 mg

tested on: not listed separately; assay: Induction of ROS generation in DMF solution assessed as ROS quantum yield at 2 uM followed by irradiation measured every 10 secs by spectrophotometric analysis; assay type: functional; settings: not given

SMILES | Ratio
C=Cc1c(C)c2cc3nc(c4c5[nH]c(cc6nc(cc1[nH]2)C(C)=C6CC)c(C)c5C(=O)C4)[C@@H](CCC(=O)O)[C@@H]3C [PYROPHEOPHORBIDE A] | 0.405
CCOC(C)c1c(C)c2cc3nc(c4c5[nH]c(cc6nc(cc1[nH]2)C(C)=C6CC)c(C)c5C(=O)C4)[C@@H](CCC(=O)NCC(=O)CCC(=O)O)[C@@H]3C (some centres undefined) | 0.805
